The values that follow come from ChEMBL document CHEMBL5038657, “Discovery of Novel Inhibitors of Uridine Diphosphate-N-Acetylenolpyruvylglucosamine Reductase (MurB) from Pseudomonas aeruginosa, an Opportunistic Infectious Agent Causing Death in Cystic Fibrosis Patients” (J Med Chem, 2022).

The subject of assay [1] is Pseudomonas aeruginosa. Briefly: Binding affinity to Pseudomonas aeruginosa MurB assessed as change in melting temperature at 1 mM by differential scanning fluorimetry. In outline:
(§1)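 Recombinant Pa MurB (E. coli BL21(DE3)-expressed, SUMO tag cleaved; MurB–FAD complex) at 10 μM in 25 mM Tris–HCl pH 8.0, 150 mM NaCl, 5X SyproOrange with ligand in DMSO-d6. Ramped 25–95 °C in 0.5 °C steps of 30 s. ΔTm taken against DMSO-d6 reference, with NADP+ as positive control. Ligand at 5.0 mM run once (n = 1); at 1.0 mM run in triplicate (n = 3).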
On the technique in general: Differential scanning fluorimetry follows unfolding on heating by fluorescence.

Assay [2] can be described thus: Binding affinity to Pseudomonas aeruginosa MurB assessed as dissociation constant at 3 mM by isothermal titration calorimetry. Background: Isothermal titration calorimetry measures the heat released or taken up as one component is titrated into another.
For assay [3], the system named is Pseudomonas aeruginosa. Briefly: Binding affinity to Pseudomonas aeruginosa MurB assessed as change in melting temperature at 5 mM by differential scanning fluorimetry. In outline: as §1

What is called ΔTm is the change in melting temperature against a reference sample. By Kd is commonly meant the concentration at which binding is half-saturated. Consider `Cc1cc(Cl)c(Cl)cc1-n1ncc(C(=O)NS(=O)(=O)c2ccccc2)c1C(F)(F)F`, for which the ΔTm in the assay on Pseudomonas aeruginosa [1] came to 2.7 °C. In addition, in assay [2], the Kd came to 12 µM.
As to `Cc1cccc(C)c1-n1c(C)cc(C(=O)O)c1C`, the thermal shift (ΔTm) in the assay on Pseudomonas aeruginosa [1] is 3 °C.
`CS(=O)(=O)NC(=O)c1cnn(-c2ccccc2)c1C(F)(F)F`: the ΔTm in the assay with Pseudomonas aeruginosa [1] is 0.5 °C.
Consider `O=C(O)Cc1ccc(Cl)c(Cl)c1`, for which the ΔTm in the assay on Pseudomonas aeruginosa [1] amounted to 1 °C; with Pseudomonas aeruginosa [3], 1.5 °C.
With `Cc1cc(C(=O)O)c(C)n1Cc1cccs1`, the ΔTm with Pseudomonas aeruginosa [1] was 1.5 °C; with Pseudomonas aeruginosa [3] it was 2 °C.
On to `Cc1cccc(C)c1-n1ncc(C(=O)NS(=O)(=O)c2cccc(Br)c2)c1C(F)(F)F`, for which the ΔTm in the assay on Pseudomonas aeruginosa [1] was determined as 1.3 °C.
Turning to `Cc1ccc(C)c(-n2ncc(C(=O)O)c2C(F)(F)F)c1`, the shift in melting temperature (ΔTm) with Pseudomonas aeruginosa [1] was 2 °C. The Kd in assay [2] is 138 µM.
As for `O=C(O)c1cnn(-c2c(Cl)cccc2Cl)c1C(F)(F)F`, in the assay with Pseudomonas aeruginosa [1], the ΔTm came out at 2.5 °C.
Take `O=C(O)c1cnn(Cc2ccccc2)c1C(F)(F)F`: the ΔTm in the assay on Pseudomonas aeruginosa [1] is 1 °C.
Still for that read-out and setting: the result for `NC(=O)c1cccc(-n2ncc(C(=O)O)c2C(F)(F)F)c1` reads 0.5 °C.
On the same count and under the same terms, for `O=C(NS(=O)(=O)c1ccccc1)c1cnn(-c2ccccc2)c1C(F)(F)F` the value was 1 °C.
Still for that read-out and setting: for `Cc1ccccc1-n1c(C)cc(C(=O)O)c1C(F)(F)F` the value was 2.5 °C.
In the case of `Cc1c(C(=O)NS(=O)(=O)Cc2ccccc2)cnn1-c1ccccc1`, the ΔTm with Pseudomonas aeruginosa [1] was found to be 0 °C.
On the same count and under the same terms, for `O=C(O)c1cnn(-c2cccnc2)c1C(F)(F)F` the value was 0.3 °C.
On to `O=C(O)Cc1ccccc1`, for which the values for the ΔTm with Pseudomonas aeruginosa [1] and in the assay on Pseudomonas aeruginosa [3] were 0 °C and 1 °C, respectively.
Consider `Cc1cc(Cl)c(Cl)cc1-n1c(C)cc(C(=O)O)c1C(F)(F)F`, for which the ΔTm in the assay with Pseudomonas aeruginosa [1] was 4.7 °C.
The same measure, in the same setting: for `NC(=O)C1=CN([C@@H]2O[C@H](COP(=O)(O)OP(=O)(O)OC[C@H]3O[C@@H](n4cnc5c(N)ncnc54)[C@H](OP(=O)(O)O)[C@@H]3O)[C@@H](O)[C@H]2O)C=CC1` the value was 3 °C.
As for `Nc1c(C(=O)O)cnn1-c1ccccc1`, the ΔTm with Pseudomonas aeruginosa [1] stood at 0 °C.
Take `NC(=O)c1ccc[n+]([C@@H]2O[C@H](COP(=O)(O)OP(=O)(O)OC[C@H]3O[C@@H](n4cnc5c(N)ncnc54)[C@H](OP(=O)(O)O)[C@@H]3O)[C@@H](O)[C@H]2O)c1`: in the assay on Pseudomonas aeruginosa [1], the thermal shift (ΔTm) was 3.5 °C.
The same measure, in the same setting: for `O=C(O)c1cnn(-c2ccccc2)c1C(F)(F)F` the value was 1 °C.
Take `Cc1cc(C(=O)O)c(C(F)(F)F)n1-c1ccccc1`: the ΔTm in the assay on Pseudomonas aeruginosa [1] was 2 °C. In addition, the Kd in assay [2] stood at 112 µM.
For the compound `Cc1cc([N+](=O)[O-])ccc1-n1ncc(C(=O)O)c1C(F)(F)F`, the shift in melting temperature (ΔTm) with Pseudomonas aeruginosa [1] worked out at 1.7 °C.
On the same count and under the same terms, for `O=C(O)c1cnn(-c2ccccc2C(F)(F)F)c1C(F)(F)F` the value was 1 °C.
For `NCc1ccc2[nH]ccc2c1`, the ΔTm in the assay on Pseudomonas aeruginosa [1] was 0.2 °C; in the assay on Pseudomonas aeruginosa [3], 1 °C.
In the case of `Cc1ccccc1-n1c(C)cc(C(=O)O)c1C`, in the assay on Pseudomonas aeruginosa [1], the ΔTm turned out to be 2 °C.
On the same count and under the same terms, for `NC(=O)c1cnn(-c2ccccc2)c1C(F)(F)F` the value was 0 °C.
Turning to `O=C(O)c1cnn(-c2ccc(Cl)c(Cl)c2)c1C(F)(F)F`, the ΔTm in the assay with Pseudomonas aeruginosa [1] turned out to be 2.3 °C. In addition, the Kd in assay [2] is 26.1 µM.
Turning to `O=C(O)c1cnn(-c2cccs2)c1C(F)(F)F`, the ΔTm with Pseudomonas aeruginosa [1] was 0.3 °C.
For `Cc1cc(C(=O)O)n[nH]1`, the values for the shift in melting temperature (ΔTm) in the assay on Pseudomonas aeruginosa [1] and in the assay on Pseudomonas aeruginosa [3] were 0 °C and 1 °C, respectively.
`Cc1c(C(=O)O)cc(CCO)n1-c1ccccc1`: the ΔTm in the assay with Pseudomonas aeruginosa [1] stood at 2 °C.
With `N#CCc1nc2ccccc2s1`, the ΔTm in the assay with Pseudomonas aeruginosa [1] came out at 0 °C; in the assay with Pseudomonas aeruginosa [3], 1 °C.
Regarding `Cc1cccc(C)c1-n1ncc(C(=O)O)c1C(F)(F)F`, in the assay on Pseudomonas aeruginosa [1], the ΔTm stood at 2.5 °C.
Take `Cc1nc(C(=O)O)c(C)n1-c1ccccc1`: in the assay with Pseudomonas aeruginosa [1], the ΔTm stood at 0.7 °C.
For the compound `O=C(O)c1cnn(-c2ccccc2Cl)c1C(F)(F)F`, the ΔTm in the assay with Pseudomonas aeruginosa [1] was 1.5 °C. Also, in assay [2], the Kd amounted to 148 µM.
Take `CN1C(=O)C(=O)c2ccccc21`: the figures for the ΔTm in the assay with Pseudomonas aeruginosa [1] and in the assay on Pseudomonas aeruginosa [3] were 1 °C and 4 °C, respectively.
In the case of `Cc1ccc(-n2ncc(C(=O)O)c2C(F)(F)F)c(C)c1`, the ΔTm in the assay with Pseudomonas aeruginosa [1] amounted to 2.3 °C.
On the same count and under the same terms, for `Cc1cc(Cl)c(Cl)cc1-n1ncc(C(=O)O)c1C(F)(F)F` the value was 5 °C; for `Cc1c(C(=O)NCc2ccccc2)cnn1-c1ccccc1`, 0 °C.
On the same count and under the same terms, for `Cc1cccc(C)c1-n1ncc(C(=O)NS(=O)(=O)c2ccccc2)c1C(F)(F)F` the value was 3 °C.
Take `Cc1c(C(=O)O)cnn1-c1ccccc1`: the ΔTm in the assay on Pseudomonas aeruginosa [1] amounted to 0.5 °C; in the assay with Pseudomonas aeruginosa [3], 1.5 °C.
For the compound `Cc1cccc(-n2ncc(C(=O)O)c2C(F)(F)F)c1C`, the thermal shift (ΔTm) in the assay with Pseudomonas aeruginosa [1] stood at 2 °C.
In the case of `O=C(O)c1cnn(-c2ccccc2Br)c1C(F)(F)F`, the ΔTm in the assay with Pseudomonas aeruginosa [1] came out at 2 °C.
As to `Cc1cc(C(=O)O)c(C)n1-c1cccc(Cl)c1`, the thermal shift (ΔTm) in the assay with Pseudomonas aeruginosa [1] came out at 1.5 °C.
Regarding `O=C(O)c1cnn(-c2ccc(C(F)(F)F)cc2)c1C(F)(F)F`, the ΔTm with Pseudomonas aeruginosa [1] came out at 1 °C.
Consider `NCc1ccc2sccc2c1`, for which the ΔTm in the assay with Pseudomonas aeruginosa [1] was 0 °C; in the assay with Pseudomonas aeruginosa [3], 1 °C.
The matching figures for `O=C1Nc2ccccc2C1=O`: 1 °C and 3.5 °C.
The matching figures for `O=C(O)c1ccc(Cl)c(Cl)c1`: 0.5 °C and 1 °C.
Regarding `Cc1cc(C(=O)O)c(C)n1-c1ccccc1`, the ΔTm with Pseudomonas aeruginosa [1] is 2 °C. Further, the Kd in assay [2] came to 110 µM.
Regarding `O=C(O)c1cnn(-c2ccccc2F)c1C(F)(F)F`, the ΔTm with Pseudomonas aeruginosa [1] was determined as 1 °C.
In the case of `Cc1c(-n2ncc(C(=O)O)c2C(F)(F)F)ccc(Cl)c1Cl`, the thermal shift (ΔTm) in the assay with Pseudomonas aeruginosa [1] worked out at 3.7 °C. For the same compound, the Kd in assay [2] was 11.3 µM.
Turning to `O=C(O)c1cnn(-c2ccccc2)c1CO`, the ΔTm with Pseudomonas aeruginosa [1] came to 0.2 °C.
On the same count and under the same terms, the result for `Cc1cc(C(=O)O)c(C)n1-c1ccc(Cl)cc1` reads 1.5 °C.
As to `Cc1ccccc1-n1ncc(C(=O)O)c1C(F)(F)F`, the ΔTm in the assay on Pseudomonas aeruginosa [1] stood at 2 °C.
Same read-out and setting: for `O=C(O)c1cnn(Cc2cccs2)c1C(F)(F)F` the value was 1 °C.
Turning to `CCOC(=O)c1cnn(-c2ccccc2Cl)c1C(F)(F)F`, the ΔTm in the assay on Pseudomonas aeruginosa [1] turned out to be 0 °C.
As to `O=C(O)c1cnn(-c2ccccc2)c1O`, the ΔTm with Pseudomonas aeruginosa [1] is 0.7 °C.
Same read-out and setting: for `Cc1cc(C(=O)O)c(C)n1-c1ccc(Cl)c(Cl)c1` the value was 2.3 °C.
As for `Cc1cc(CC(=O)O)on1`, the ΔTm in the assay on Pseudomonas aeruginosa [1] came out at 0 °C; in the assay with Pseudomonas aeruginosa [3], 1 °C.
Regarding `Cc1c(-n2c(C)cc(C(=O)O)c2C(F)(F)F)ccc(Cl)c1Cl`, the ΔTm with Pseudomonas aeruginosa [1] is 2.7 °C. In assay [2], the Kd stood at 11.4 µM.
With `O=C(O)CCc1cccc(Cl)c1`, the ΔTm amounted to 0.5 °C with Pseudomonas aeruginosa [1] and 1 °C in the assay on Pseudomonas aeruginosa [3].
For `Cc1c(-n2c(C)cc(C(=O)O)c2C)ccc(Cl)c1Cl`, the ΔTm with Pseudomonas aeruginosa [1] was 4 °C.
As to `Cc1cc(Cl)c(Cl)cc1-n1c(C)cc(C(=O)O)c1C`, the shift in melting temperature (ΔTm) in the assay on Pseudomonas aeruginosa [1] was 3.5 °C. The Kd in assay [2] was determined as 24.1 µM.
`O=C(O)c1cnn(-c2ccncc2)c1C(F)(F)F`: in the assay on Pseudomonas aeruginosa [1], the ΔTm came out at 0 °C.
Regarding `O=C(O)COc1ccc(Cl)c(Cl)c1`, the ΔTm in the assay on Pseudomonas aeruginosa [1] is 1 °C; in the assay with Pseudomonas aeruginosa [3], 1.5 °C.
For the compound `Cc1c(C(=O)O)nnn1-c1ccccc1`, in the assay with Pseudomonas aeruginosa [1], the ΔTm came to 0.5 °C.
